Assay results pooled from the literature.
Protocols differ between the studies behind these lines.
Method: competition with immobilised ligand
RPS6KA5 C-terminal kinase domain: Ribosomal protein S6 kinase alpha-5, C-terminal kinase domain (RPS6KA5, Homo sapiens, UniProt O75582)
RPS6KA5 N-terminal kinase domain: Ribosomal protein S6 kinase alpha-5, N-terminal kinase domain (RPS6KA5, Homo sapiens, UniProt O75582)

O=C(NCCCN1CCOCC1)c1ccc(Nc2ncc(Cl)c(-c3ccc(Cl)s3)n2)cc1 — remaining binding (RPS6KA5 C-terminal kinase domain; binding; 1 µM): 54%
COc1cnc(Nc2cccc(S(N)(=O)=O)c2)nc1N1CCN(c2ccccc2)CC1 — remaining binding (RPS6KA5 C-terminal kinase domain; binding; 1 µM): 97%
Cc1cnn2ncc(-c3ccnc(N(C)C)n3)c2c1 — remaining binding (RPS6KA5 N-terminal kinase domain; binding; 1 µM): 100%
CN(C)C(=O)Cn1cc(-c2nc([C@@](C)(c3ccc(-c4cnc(N)nc4)cc3)C3CC3)no2)cn1 — remaining binding (RPS6KA5 C-terminal kinase domain; cell-free assay; 1 µM): 92%
c1cncc(-c2cccc(Nc3nccc(NC4CCCCC4)n3)c2)c1 — remaining binding (RPS6KA5 C-terminal kinase domain; binding; 10 µM): 100%
COc1ccnn2ncc(-c3ccnc(N(C)C)n3)c12 — remaining binding (RPS6KA5 C-terminal kinase domain; binding; 1 µM): 100%
Nc1ncc2c(n1)-c1c([nH]c3ccc(C#CC4CC4)cc13)CCCC2 — remaining binding (RPS6KA5 N-terminal kinase domain; binding; 1 µM): 93%
COc1cnc(Nc2cccc(S(N)(=O)=O)c2)nc1N1CCN(c2ccccc2)C(=O)C1 — remaining binding (RPS6KA5 C-terminal kinase domain; binding; 1 µM): 100%
CN(C)c1nccc(-c2cnc3ncccn23)n1 — remaining binding (RPS6KA5 C-terminal kinase domain; binding; 1 µM): 100%
Cc1noc([C@H]2C[C@@H](c3ccc(C(F)(F)F)cc3)CN(C(=O)N3CCS(=O)(=O)C3)C2)n1 — remaining binding (RPS6KA5 C-terminal kinase domain; cell-free assay; 1 µM): 100%
O=C(NCCCN1CCOCC1)c1ccc(Nc2nccc(-c3cc4ccccc4s3)n2)cc1 — remaining binding (RPS6KA5 N-terminal kinase domain; binding; 1 µM): 100%
O=C(O)c1cc(-c2ccc(C3CCNCC3)cc2)c2ccc(-c3ccc(C(F)(F)F)cc3)cc2c1 — remaining binding (RPS6KA5 C-terminal kinase domain; cell-free assay; 1 µM): 100%
CN(C)c1ncc(F)c(-c2cnn3ncccc23)n1 — remaining binding (RPS6KA5 N-terminal kinase domain; binding; 1 µM): 98%
O=C(c1ccc(Nc2ncc(Cl)c(-c3ccc(Cl)s3)n2)cc1)N1CCC(N2CCCC2)CC1 — remaining binding (RPS6KA5 N-terminal kinase domain; binding; 1 µM): 100%
F[C@@H]1CCN(c2nccc(-c3cnn4ncccc34)n2)C1 — remaining binding (RPS6KA5 C-terminal kinase domain; binding; 1 µM): 73%
O=C(Nc1c[nH]nc1C(=O)NC1CCNCC1)c1cc(F)cc(F)c1 — remaining binding (RPS6KA5 N-terminal kinase domain; binding; 1 µM): 96%
CCN1CCN(Cc2ccc(C(=O)Nc3ccc(C)c(Oc4ccc5c(c4)CC(=O)N5)c3)cc2C(F)(F)F)CC1 — remaining binding (RPS6KA5 C-terminal kinase domain; binding; 1 µM): 100%
NS(=O)(=O)c1cc(NC(=O)C2(c3ccccc3Cl)CC2)ccc1Oc1cccc(Cl)c1 — remaining binding (RPS6KA5 N-terminal kinase domain; cell-free assay; 1 µM): 100%
C=CC(=O)N1CCC(C(=O)NCC(=O)N2CCN(c3nc(-c4cnc(N)nc4C(F)F)nc(N4CCOCC4)n3)CC2)CC1 — remaining binding (RPS6KA5 C-terminal kinase domain; binding; 1 µM): 100%
Cc1cnc(Nc2ccc(C(=O)N3CCC(N4CCCC4)CC3)cc2)nc1-c1cc2ccccc2s1 — remaining binding (RPS6KA5 C-terminal kinase domain; binding; 1 µM): 96%
Cc1c[nH]c2nccc(Oc3c(F)cc(Nc4cc(Cl)nc(N)n4)cc3F)c12 — remaining binding (RPS6KA5 N-terminal kinase domain; cell-free assay; 0.1 µM): 100%
C[C@@H](c1ccc(-n2cnc3c(N)ncnc32)cc1)N1CCc2nn(C)c(Cc3ccccc3)c2C1=O — remaining binding (RPS6KA5 N-terminal kinase domain; binding; 0.1 µM): 95%
CSc1cccnc1N1CCN(Cc2nc3ccccc3[nH]2)CC1 — remaining binding (RPS6KA5 C-terminal kinase domain; cell-free assay; 1 µM): 100%
COc1ncc2cc3ccccc3nc2c1C#N — remaining binding (RPS6KA5 N-terminal kinase domain; cell-free assay; 5 µM): 91%
O=C(NCC1CCOCC1)c1n[nH]cc1NC(=O)c1c(F)cccc1F — remaining binding (RPS6KA5 C-terminal kinase domain; binding; 1 µM): 94%
O=C(c1ccc(Nc2ncc(Cl)c(-c3cc4ccccc4s3)n2)cc1)N1CCC(N2CCCC2)CC1 — remaining binding (RPS6KA5 N-terminal kinase domain; binding; 1 µM): 100%
N[C@@H]1CCN(c2nccc(-c3cnn4ncccc34)n2)C1 — remaining binding (RPS6KA5 C-terminal kinase domain; binding; 1 µM): 100%
O=C(c1ccc(Nc2nccc(-c3cc4ccccc4s3)n2)cc1)N1CCC(N2CCCC2)CC1 — remaining binding (RPS6KA5 N-terminal kinase domain; binding; 1 µM): 100%
CN([C@@H]1CCc2c(CC(=O)O)c3cc(S(C)(=O)=O)ccc3n2C1)S(=O)(=O)c1ccc(F)cc1 — remaining binding (RPS6KA5 N-terminal kinase domain; cell-free assay; 1 µM): 85%
CN(CCCC(F)(F)F)c1nccc(-c2cnn3ncccc23)n1 — remaining binding (RPS6KA5 C-terminal kinase domain; binding; 1 µM): 100%
C[C@H](c1ccnc(Nc2nc3ccc(-c4cc(N(C)C)ncn4)cc3[nH]2)c1)N1CCN(C(=O)CC(F)(F)F)CC1 — remaining binding (RPS6KA5 C-terminal kinase domain; cell-free assay; 0.1 µM): 61%
CNC(=O)[C@@H]1CC[C@@H](n2c(-c3ccc4cnccc4c3)nc3ccc(C(=O)NCc4cccc(C(N)=O)c4)cc32)C1 — remaining binding (RPS6KA5 N-terminal kinase domain; binding; 1 µM): 100%
